# Cl transport mod = KCC2 (human) Cl- transport modulation; Q9H2X9; KCC2 cells, thallium flux FluoZin-2 fluorescence; B-score of Tl+ flux slope (higher = more flux/activation; lower = inhibition) at 10 µM; 190,000 tested, 2.2% active; AID 1456;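 active means thallium flux slope and its plate-corrected score both differing from the plate sample mean at a set confidence after two filtering rounds, in either direction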;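 further: slope of fluorescence scaled to starting intensity during 10 to 20 s after thallium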
# Arbovirus inh = arbovirus infection inhibition | 200,000 tested, 0.37% active | arbovirus infection cell-based antiviral screen | inhibition, % at 10 µM; in the data active means inhibition above about 30%
# m-calpain inh = blocks pig calpain II enzyme activity; purified calpain II, fluorogenic peptide substrate, 30 min; inhibition, % at 16 µM; 220,000 tested, 0.37% active;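 active means inhibition above about 50%, limit read from the data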
# PKD1 inh = inhibitors of human PKD1 kinase | PKD1 kinase fluorescence polarization assay | inhibition, % (concentration not given with the values) | 200,000 tested, 0.056% active | AID 797; in the data active means inhibition above about 50%
# Target sequence (Q15139 whole entry, looked up): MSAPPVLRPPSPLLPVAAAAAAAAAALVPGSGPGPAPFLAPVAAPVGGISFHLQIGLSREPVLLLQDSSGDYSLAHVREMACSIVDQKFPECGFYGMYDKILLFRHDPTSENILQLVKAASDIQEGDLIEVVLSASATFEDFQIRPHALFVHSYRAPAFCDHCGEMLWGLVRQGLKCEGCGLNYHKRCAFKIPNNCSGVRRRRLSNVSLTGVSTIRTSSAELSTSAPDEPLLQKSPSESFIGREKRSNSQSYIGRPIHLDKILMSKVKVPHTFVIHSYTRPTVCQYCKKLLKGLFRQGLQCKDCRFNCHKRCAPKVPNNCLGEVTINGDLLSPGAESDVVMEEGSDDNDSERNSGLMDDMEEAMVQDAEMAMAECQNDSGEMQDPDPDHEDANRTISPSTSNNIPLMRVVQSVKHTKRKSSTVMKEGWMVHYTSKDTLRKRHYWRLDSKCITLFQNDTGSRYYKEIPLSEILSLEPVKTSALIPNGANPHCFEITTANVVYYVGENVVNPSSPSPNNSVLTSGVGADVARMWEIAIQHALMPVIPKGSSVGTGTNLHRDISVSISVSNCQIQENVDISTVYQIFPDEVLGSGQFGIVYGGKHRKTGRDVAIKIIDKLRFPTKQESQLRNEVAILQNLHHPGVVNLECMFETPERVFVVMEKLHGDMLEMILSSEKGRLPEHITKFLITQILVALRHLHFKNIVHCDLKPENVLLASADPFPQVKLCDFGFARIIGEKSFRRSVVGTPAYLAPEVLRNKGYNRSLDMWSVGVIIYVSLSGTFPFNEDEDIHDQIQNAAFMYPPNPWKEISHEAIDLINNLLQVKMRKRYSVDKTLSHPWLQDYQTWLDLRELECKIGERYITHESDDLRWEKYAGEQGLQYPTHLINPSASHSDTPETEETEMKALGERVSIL
# MDM2 E3 inh = blocks human Mdm2 ubiquitin ligase activity; Q00987; cell-based MDM2 ubiquitination luciferase reporter, 2 h; 0 = plate control, 100 = twice control, blank-subtracted; signal enhancement, % at 5 µM; 210,000 tested, 0.11% active;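 active means signal enhancement of 30% or more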;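 further: luminescence tracks abundance of the self-degrading MDM2-luciferase fusion protein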
#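 Material: stable MDM2–luciferase fusion reporter cells / Quantity: 2000 cells/well / Dosing: single 5 µM compound dose, 0.2% final DMSO / Buffer or medium: DMEM / Schedule: 4 h cell settling then 2 h compound exposure, 37 °C / Detection: luminescence with SteadyLite reagent, 15 min at room temperature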
# ROMK primary = modulates human ROMK potassium channel activity; P48048; Tet-inducible ROMK, thallium flux fluorescence; actives lie on both sides; B-score at 10 µM; 130,000 tested, 2% active; AID 1918;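 active means signal ratio slope over the read window, or its plate-corrected B-score, at least 3 SD from the plate mean, either direction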;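 further: B-score of the F/F0 ratio slope over 7 to 12 s after thallium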
# KCC2 secondary = confirmation of human KCC2 transport modulators; shares compounds with Cl transport mod; HEK293-KCC2, thallium flux, FluoZin2 fluorescence; stronger effect = higher value; normalised thallium flux (F/F0 slope) at 10 µM; 3,700 tested, 15% active; AID 1713;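 active means thallium flux slope above the same plate's solvent-only control mean plus 3 SD; inconclusive means the two replicate wells disagree; inactive means no significant difference from solvent-only control wells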
# KCC2 bumet counter = bumetanide-insensitive thallium flux in KCC2 cells with ouabain, counter-screen; 3,700 tested, 49% active; shares compounds with Cl transport mod; normalized thallium flux at 10 µM; HEK293-KCC2 + bumetanide/ouabain, thallium flux FluoZin2; stronger effect = higher value; AID 1714;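 active means thallium entry rate above the same plate's blocked-transporter control wells by more than 3 SD; inconclusive means the two repeat wells disagree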;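 further: raw slope of fluorescence over initial fluorescence between 10 and 20 s after thallium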
# KCC2 sec2 = confirmation of human KCC2 transport modulators; shares compounds with Cl transport mod; HEK293-KCC2, thallium flux FluoZin2 fluorescence; actives lie on both sides; F/F0 rise rate, 10–20 s post-thallium; normalized thallium flux at 10 µM; 3,700 tested, 23% active; AID 1715;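 active means thallium flux slope more than 3 SD above or below the plate's solvent-only control mean, mostly below; inconclusive means the two repeat wells disagreed; inactive means no significant shift from solvent-only controls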
# HEK293 Tl flux = parental HEK flux effect, counter-screen | shares compounds with Cl transport mod | HEK293 parental cells, thallium flux FluoZin2, ouabain; baseline-ratio fluorescence slope, 10–20 s after thallium | thallium flux rate (normalised fluorescence) at 10 µM | 3,700 tested, 46% active | AID 1716;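 active means thallium flux rate significantly above the same plate's solvent-only control wells, beyond their mean plus 3 SD; inconclusive means the two replicate wells gave conflicting results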
# KCC2 retest ouab = modulates human KCC2 on retest with ouabain | shares compounds with Cl transport mod | HEK293-KCC2, thallium flux FluoZin2 fluorescence; bidirectional: low = inhibitor, high = activator | raw Tl+ flux slope (below DMSO = inhibition, above = activation) at 10 µM | AID 1717 | 3,700 tested, 48% active;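 active means thallium flux slope beyond 3 SD from same-plate DMSO control mean in most replicates, usually higher, sometimes lower; inconclusive means repeat tests gave conflicting results; inactive means no significant difference from controls in most replicates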;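 further: slope of initial-normalized fluorescence between seconds 10 and 20 after thallium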
# HEK293 Tl flux2 = counter-screen for KCC2 modulators: effect in parental HEK293 cells; shares compounds with Cl transport mod; thallium flux FluoZin-2 fluorescence slope; thallium flux slope at 10 µM; 3,700 tested, 33% active; AID 1718;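 active means thallium flux slope above the same plate's solvent-control mean plus 3 SD in both duplicate wells; inconclusive means duplicate wells that disagreed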;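 further: run without ouabain in cells lacking the KCC2 cotransporter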
# Hits are given with their value; n = inactive; u = inconclusive; x = no result given; ! = repeats disagree. An excerpt weighted towards active compounds, which were near 3.7% of everything screened.
SMILES,Cl transport mod,Arbovirus inh,m-calpain inh,PKD1 inh,MDM2 E3 inh,ROMK primary,KCC2 secondary,KCC2 bumet counter,KCC2 sec2,HEK293 Tl flux,KCC2 retest ouab,HEK293 Tl flux2
O=C(NC1CCCCCC1)c1ccc[nH]c1=S,12,n,n,n,n,n,0.013,0.039,n,0.016,0.038,0.011
Cc1cc(Br)ccc1OCC(=O)NNC(=O)C(=O)Nc1ccccc1,x,n,n,n,n,x,0.022,0.093,u,0.087,0.075,0.072
CN(Cc1ccco1)S(=O)(=O)c1ccc2c(c1)CCN2C(=O)CCC(=O)O,n,n,n,n,n,n,x,x,x,x,x,x
COc1ccc(OC)c(NC(=O)C2CCN(C(=O)c3cccs3)CC2)c1,n,n,n,n,n,n,x,x,x,x,x,x
COc1ccc(C2C(C(=O)N3CCCCC3)CC(=O)N2c2ccc(OC)cc2)cc1 (stereo unspecified),n,n,n,n,n,x,x,x,x,x,x,x
N#Cc1c(NC(=S)NC(=O)Cc2cccs2)sc2c1CCCCC2,7.4,n,n,n,n,n,n,0.02,n,0.0093,u,n
CCOc1cc(N2CCOCC2)c(OCC)cc1NC(=O)Cc1cccc(OC)c1,n,n,n,n,n,x,x,x,x,x,x,x
CC(C)Cc1c2c([nH]c(=S)c1C#N)CCCC2,27,n,n,n,n,n,0.019,0.068,n,0.034,0.058,0.014
S=C1CSc2ccccc2N1,8.6,n,n,n,n,x,n,0.0163,n,0.0143,u,0.0143
CCOC(=O)c1c(NC(=O)CSc2nc3ccccc3c(=O)n2-c2ccc(F)cc2)sc(C(C)=O)c1C,n,n,n,n,n,n,x,x,x,x,x,x
O=C1SC(SC(=Nc2ccccc2)Nc2ccccc2)C(=O)N1c1ccccc1 (stereo unspecified),n,n,n,n,n,n,x,x,x,x,x,x
O=C(CCC(=O)N(CC(=O)NC1CCCCC1)Cc1cccs1)Nc1ccccn1,n,n,n,n,n,x,x,x,x,x,x,x
O=c1c2ccccc2ncn1-c1ccc(Cl)cc1Cl,n,x,n,x,n,x,x,x,x,x,x,x
O=C(O)CCSc1ncnc2sc(-c3ccccc3)cc12,51.2,x,n,x,n,x,u,0.0556,0.0429,0.0558,0.055,0.033
Cn1nc(C(F)(F)F)c(-c2ccc(F)cc2)c1NC(=O)c1cccnc1,n,x,n,x,n,n,x,x,x,x,x,x
O=C(O)/C=C/c1cn(Cc2ccccc2Cl)nc1-c1ccccc1,-5.1,x,n,x,n,x,n,n,0.024,n,0.011,n
O=C(NC(=S)Nc1ccccc1N1CCCCC1)c1cccs1,18.3,n,n,n,n,n,u,0.0353,n,0.0509,0.0425,0.0158
Cc1c(N2C(=O)/C(=C/c3ccccc3)SC2=S)c(=O)n(-c2ccccc2)n1C,-7.6,n,n,n,n,x,n,u,0.027,n,0.014,u
CC(/C=C/c1ccccc1F)=N\NC(=O)c1cccc(F)c1,x,n,n,n,n,n,n,0.046,0.042,0.026,0.041,0.028
CNC(=S)N/N=C(\C)c1cccc(C(F)(F)F)c1,4.23,n,n,n,n,n,u,0.0328,n,0.0127,u,0.012
O=c1cc(CSc2nnc(Nc3ccccc3F)s2)nc2sccn12,n,n,n,n,n,n,x,x,x,x,x,x
Cc1cccc(N=Nc2c(C)[nH]n(C(N)=S)c2=O)c1C,5.78,n,n,n,n,n,n,0.00925,n,0.00983,n,u
N/C(=N\OC(=O)CCCOc1ccccc1)c1cccc([N+](=O)[O-])c1,n,n,n,n,n,n,x,x,x,x,x,x
Cc1ccc(NC(=O)N2CCCC2C(=O)NCCc2ccccc2)cc1 (stereo unspecified),n,n,n,n,n,n,x,x,x,x,x,x
Cc1ccc2c(c1)c1c3n2CCCN(Cc2ccccc2)C3CCC1 (stereo unspecified),x,n,n,n,n,n,x,x,x,x,x,x
SMILES,Cl transport mod,Arbovirus inh,m-calpain inh,PKD1 inh,MDM2 E3 inh,ROMK primary,KCC2 secondary,KCC2 bumet counter,KCC2 sec2,HEK293 Tl flux,KCC2 retest ouab,HEK293 Tl flux2
CC/C(=N/Nc1cccc(Cl)c1)c1cnnc(SC)n1,n,n,n,n,n,n,x,x,x,x,x,x
O=C(CCC(=O)Nc1ccccc1)NNC(=O)C(c1ccccc1)c1ccccc1,n,n,n,n,n,x,x,x,x,x,x,x
C#CCNC(=O)C1=C[C@@H](c2ccc(C#C)cc2)[C@H](CCCO)[C@@H](OCC)O1,n,n,n,n,x,x,x,x,x,x,x,x
c1coc(CNc2c3c(nc4ncnn24)CCCC3)c1,5,n,n,n,n,x,n,n,n,n,n,n
COC(C[C@@H]1O[C@@H]1[C@@H](O)[C@@H](C)OCc1ccccc1)OC,n,x,n,x,n,x,x,x,x,x,x,x
CCOC(=O)c1cccc(C(=O)Nc2nc3ccc(OC)cc3s2)n1,91,n,n,n,n,n,0.027,0.079,u,0.041,0.041,0.039
O=C(NCCc1ccccc1)c1nc2nc(-c3cccs3)cc(C(F)(F)F)n2n1,-2.53,n,n,n,x,n,n,n,n,n,n,n
COc1cc2c3c(c1)c(N=NC(N)=S)c(O)n3C(C)(C)C=C2C,21,x,n,x,n,x,u,0.026,n,0.017,u,0.014
CCC1CCCCN1C(=O)CSc1nnc(-c2c[nH]c3ccccc23)o1 (stereo unspecified),-3.3,n,n,n,n,n,n,n,n,n,0.022,u
COc1ccc(CCn2c(-c3ccccc3)nc3c(c(=O)c4ccccc4n3C)c2=O)cc1,n,n,n,n,n,n,x,x,x,x,x,x
CCc1ccccc1-n1nnnc1-c1cnccc1C(F)(F)F,n,x,n,x,n,x,x,x,x,x,x,x
COc1ccc(/C=N/NC(=S)Nc2cc(C(F)(F)F)ccc2Cl)cc1,n,x,n,x,n,x,x,x,x,x,x,x
Cc1ccc(C(=O)CCC2CCCC2=O)cc1 (stereo unspecified),n,n,n,n,n,n,x,x,x,x,x,x
CC(/C=C/c1ccco1)=N\NC(=O)c1cccc(Cl)c1,14,n,n,n,n,x,n,0.039,u,0.023,0.037,0.026
O=C(c1ccc(S(=O)(=O)N2CCOCC2)cc1)N(c1ccccn1)C1CCCCC1,n,x,n,x,n,x,x,x,x,x,x,x

# Screens (PubChem BioAssay)
